Measurements from different studies.
Compare with care: the assays were run in different laboratories.
CA1: Carbonic anhydrase 1 (CA1, Homo sapiens, UniProt P00915)
OPRD1: Delta-type opioid receptor (OPRD1, Homo sapiens, UniProt P41143)
Sigmar1: Sigma non-opioid intracellular receptor 1 (Sigmar1, Rattus norvegicus, UniProt Q9R0C9)
Pam: Peptidylglycine alpha-amidating monooxygenase (Pam, Rattus norvegicus, UniProt P14925)
CA2: Carbonic anhydrase 2 (CA2, Homo sapiens, UniProt P00918)
SNCA fibril: Alpha-synuclein, fibril (SNCA, Homo sapiens, UniProt P37840)
ADRA2A: Alpha-2A adrenergic receptor (ADRA2A, Homo sapiens, UniProt P08913)
HTR3A: 5-hydroxytryptamine receptor 3A (HTR3A, Homo sapiens, UniProt P46098)

The Ki of `NS(=O)(=O)c1nnc(NC(=O)CC2CCCC2)s1` is reported as 0.0863 µM (CA1; enzyme activity, inhibitor).
`CNc1nc(C#Cc2ccc(Cl)s2)nc2c1ncn2[C@H]1[C@H](O)[C@H](O)[C@]2(C(=O)OC)C[C@H]12` has a Ki of over 10 µM (OPRD1; ligand displacement, radioligand).
`Oc1cccc(Nc2nc(-c3ccc(F)cc3F)cs2)c1` has a Ki of 3.6 µM (Cholecystokinin receptor type A (CCKAR, Homo sapiens, UniProt P32238); cell-free assay).
`C#CCN(CCCN1CCN(C2CCCCC2)CC1)c1ccc(C(=O)c2ccccc2)cc1` gave a Ki of 0.652 µM (Sigmar1; ligand displacement, radioligand; cell membranes).
With `O=C(O)C#Cc1ccccc1` the Ki was 2000 µM (Pam; enzyme activity, inhibitor; pH 6).
The Ki of `CCOC(=O)[C@@]12C[C@@H]1[C@@H](n1cnc3c(NC)nc(C#Cc4ccc(Cl)s4)nc31)[C@H](O)[C@@H]2O` is reported as over 10 µM (OPRD1; ligand displacement, radioligand).
`NS(=O)(=O)c1nnc(NC(=O)CC2CC2)s1` has a Ki of 0.372 µM (CA1; enzyme activity, inhibitor).
For `CN1CCN(c2ccc(-c3ccnn3-c3ccc(S(N)(=O)=O)cc3)cc2)CC1`, the Ki was 0.587 µM (CA2; enzyme activity, inhibitor, stopped-flow).
`C#CCNCc1ccc(C(=O)c2ccc([N+](=O)[O-])cc2)cc1` gave a Ki of 0.12 µM (Sigmar1; ligand displacement, radioligand; cell membranes).
`CNC(=O)[C@@]12C[C@@H]1[C@@H](n1cnc3c(NC)nc(C#Cc4ccccc4Cl)nc31)[C@H](O)[C@@H]2O` has a Ki of over 10 µM (OPRD1; ligand displacement, radioligand).
`NS(=O)(=O)c1nnc(NC(=O)C2CCCC2)s1` has a Ki of 0.0262 µM (CA2; enzyme activity, inhibitor).
The Ki of `COc1ccc(C(=O)Nc2ccc(N3CCN(c4ccccn4)CC3)cn2)cc1` is reported as 0.0049 µM (SNCA fibril; ligand displacement, radioligand).
With `O=C(CCCCC1SC[C@@H]2NC(=O)N[C@H]12)NCCCN(CCCN1CCN(C2CCCCC2)CC1)CC(=O)Nc1ccc(C(=O)c2ccccc2)cc1` (stereo in doubt) the Ki was 0.221 µM (Sigmar1; ligand displacement, radioligand; cell membranes).
The Ki of `CNC(=O)[C@@]12C[C@@H]1[C@@H](n1cnc3c(NCCC(F)(F)F)nc(C#Cc4ccc(Cl)s4)nc31)[C@H](O)[C@@H]2O` is reported as over 10 µM (OPRD1; ligand displacement, radioligand).
For `NS(=O)(=O)c1ccc(-n2nccc2-c2ccc(N3CCCCC3)cc2)cc1`, the Ki was 0.689 µM (CA2; enzyme activity, inhibitor, stopped-flow).
`COc1ccnc(Oc2ccc(-c3c(C)c(=O)[nH]c(=O)n3C)c(C)c2)c1C(F)(F)F` gave a Ki of 6.9 µM (ADRA2A; ligand displacement, radioligand).
With `CN(C)c1ccc(C=CC(=O)O)cc1` the Ki was 3000 µM (Pam; enzyme activity, inhibitor; pH 6).
`C#CCN(CCCN1CCN(c2ccc(F)cc2)CC1)Cc1ccc(C(=O)c2ccc([N+](=O)[O-])cc2)cc1` gave a Ki of 0.29 µM (Sigmar1; ligand displacement, radioligand; cell membranes).
For `NS(=O)(=O)c1nnc(NC(=O)C2CC2)s1`, the Ki was 0.157 µM (CA1; enzyme activity, inhibitor).
The Ki of `CCCCN1CCC(COC(=O)c2ccc(N)c(OCF)c2)CC1` is reported as over 10 µM (ADRA2A; cell-free assay, radioligand).
`CC1CCC(C(=O)Nc2nnc(S(N)(=O)=O)s2)CC1` (stereo not shown) has a Ki of 0.026 µM (CA2; enzyme activity, inhibitor).
For `NS(=O)(=O)c1ccc(C(F)(F)F)cc1`, the Ki was about 0.23 µM (CA2; enzyme activity, inhibitor, absorbance).
`NC(=O)N1c2ccccc2C=Cc2ccccc21` gave a Ki of 811 µM (NAD(P)H dehydrogenase [quinone] 1 (NQO1, Homo sapiens, UniProt P15559); enzyme activity, inhibitor, absorbance).
`O=C(O)C=Cc1ccc([N+](=O)[O-])cc1` gave a Ki of 600 µM (Pam; enzyme activity, inhibitor; pH 6).
`CNC(=O)[C@@]12C[C@@H]1[C@@H](n1cnc3c(NCc4cccc(Cl)c4)nc(Cl)nc31)[C@H](O)[C@@H]2O` has a Ki of over 10 µM (OPRD1; ligand displacement, radioligand).
With `NS(=O)(=O)c1nnc(NC(=O)CC2CCC2)s1` the Ki was 0.0778 µM (CA1; enzyme activity, inhibitor).
The Ki of `COc1ccc(C(=O)Nc2ccc(N3CCCN(c4ccccn4)CC3)cn2)cc1` is reported as 0.185 µM (SNCA fibril; ligand displacement, radioligand).
For `O=C1c2ccccc2CCN1CCCCN1CCN(c2cccc(Cl)c2Cl)CC1`, the Ki was 0.099 µM (HTR3A; ligand displacement, radioligand).
The Ki of `NS(=O)(=O)c1ccc(-n2nccc2-c2ccc(N3CCOCC3)cc2)cc1` is reported as 0.624 µM (CA2; enzyme activity, inhibitor, stopped-flow).
The Ki of `Cc1nc2cc(OCCCCN3CCN(c4cccc(Cl)c4Cl)CC3)ccc2s1` is reported as 0.13 µM (HTR3A; cell-free assay, radioligand).
`CC[Si](C#Cc1ccc2c(c1)C=C([N+](=O)[O-])C(C(F)(F)F)O2)(CC)CC` (stereo not shown) has a Ki of 1.6 µM (ADRA2A; cell-free assay, radioligand).
With `CNc1nc(C#Cc2ccc(Cl)s2)nc2c1ncn2[C@@H]1O[C@H](C(=O)OC)[C@@H](O)[C@H]1O` the Ki was over 10 µM (OPRD1; ligand displacement, radioligand).
With `CC(C)[C@@H](CC[C@@H](C)[C@H]1CC[C@H]2[C@@H]3[C@H](O)C[C@H]4C[C@@H](NCCCNCCCCNCCCN)CC[C@]4(C)[C@H]3CC[C@]12C)OS(=O)(=O)O` the Ki was 20 µM (Receptor-type tyrosine-protein phosphatase F (Homo sapiens, UniProt P10586); enzyme activity, inhibitor).
`CNC(=O)[C@@]12C[C@@H]1[C@@H](n1cnc3c(NC4CC4c4ccccc4)nc(C#Cc4ccccc4)nc31)[C@H](O)[C@@H]2O` (mixture of isomers) gave a Ki of over 10 µM (OPRD1; ligand displacement, radioligand).
`C#CCN(CCCN1CCN(C2CCCCC2)CC1)CC(=O)Nc1ccc(C(=O)c2ccccc2)cc1` gave a Ki of 0.0169 µM (Sigmar1; ligand displacement, radioligand; cell membranes).
`CCCCOC(=O)[C@@]12C[C@@H]1[C@@H](n1cnc3c(NC)nc(C#Cc4ccc(Cl)s4)nc31)[C@H](O)[C@@H]2O` has a Ki of over 10 µM (OPRD1; ligand displacement, radioligand).
`O=C(c1ccccc1)c1ccc(CNCCCN2C(=O)c3ccccc3C2=O)cc1` gave a Ki of 0.311 µM (Sigmar1; ligand displacement, radioligand; cell membranes).
